# pIC50: −log10 of the molar value.
# Molecular target: T1, Protein kinase Pfmrk (Plasmodium falciparum, UniProt P90584)
# T1 sequence (P90584 whole entry): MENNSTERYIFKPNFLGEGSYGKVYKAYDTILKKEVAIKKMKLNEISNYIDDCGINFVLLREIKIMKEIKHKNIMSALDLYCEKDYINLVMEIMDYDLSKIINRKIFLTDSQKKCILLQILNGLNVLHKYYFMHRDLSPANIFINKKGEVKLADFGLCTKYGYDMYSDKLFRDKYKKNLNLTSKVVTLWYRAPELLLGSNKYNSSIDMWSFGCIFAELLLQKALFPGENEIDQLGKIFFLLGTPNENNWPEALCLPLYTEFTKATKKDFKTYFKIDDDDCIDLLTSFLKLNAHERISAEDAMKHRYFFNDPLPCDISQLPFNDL
# Experiment: Inhibition of Plasmodium falciparum cyclin-dependent kinase
# Procedure, shortened: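 Recombinant 6xHIS-tagged Plasmodial CDK (3.0 μg) expressed in E. coli, assayed with 2.0 μg GST-tagged cyclin Pfcyc-1 and 5.0 μg RNA polymerase II CTD substrate in 40 mM Hepes pH 7.5, 30 mM MnCl₂, 2.0 mM DTT. Enzyme and compound preincubated 5 min at 30 °C. Reaction started with [γ-32P]ATP plus 12.5 μM ATP, run 35 min at 30 °C. Filter plate washed with phosphoric acid, counted by scintillation. Triplicates; IC50 from concentration range.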
row,SMILES,pIC50
1,CCOC(=O)c1cc([N+](=O)[O-])ccc1Cl,4.06
2,NNC(Cc1c[nH]c2ccccc12)C(=O)O (stereo unspecified),3.74
3,CC1NN=C(c2ccccc2)C1[N+](=O)[O-] (stereo unspecified),3.40
4,O=C(/C=C/c1ccccn1)c1ccc([N+](=O)[O-])cc1,4.74
5,O=C1Nc2ccc([N+](=O)[O-])cc2/C1=C/c1ccccc1O,4.46
6,O=C1c2cc(F)ccc2-n2c1nc1ncccc1c2=O,5.33
7,Cc1cc(Cl)ccc1NC(=O)c1cccc([N+](=O)[O-])c1,4.16
8,O=C(/C=C/c1ccccc1)c1cccc([N+](=O)[O-])c1,5.00
9,CC(=O)Nc1ccc(C(=O)/C=C/c2ccccc2)cc1,4.77
10,O=C(Cl)c1c2c(nc3c(Cl)cc(Cl)cc13)-c1ccc(Cl)cc1CC2,4.60
11,CN1C(=O)/C(=C\C(=O)c2ccc(Br)cc2)c2ccccc21,4.54
12,O=C1NC(=O)/C(=C2/C(=O)Nc3ccc(F)cc32)S1,4.52
13,COc1ccc(-c2nnc(N(CCO)CCO)o2)cc1,4.45
14,CCOC(=O)/C(=C\c1ccccn1)C(=O)c1ccc([N+](=O)[O-])cc1,4.21
15,O=C1Nc2ccccc2/C1=C/C(=O)c1ccccc1,5.40
16,O=C1Nc2ccccc2/C1=C\c1ccc(C(F)(F)F)cc1,3.86
17,O=C1c2ccc(Cl)cc2-n2c1nc1ncccc1c2=O,5.46
18,COc1ccc2c(c1)/C(=C1\SC(=S)NC1=O)C(=O)N2,4.77

row,SMILES,pIC50
1,O=S(=O)(O)c1cc(O)c(/N=N/c2ccc(O)cc2O)c2ccccc12,4.96
2,O=[N+]([O-])c1cc(S(=O)(=O)Nc2ccc(C(F)(F)F)cc2)sc1Cl,5.60
3,N#C/C(=C1\OC(=O)N(c2ccc(Cl)cc2)C1=O)c1ccc(Cl)cc1,4.85
4,O=C(CCl)Nc1nc2c(Cl)cccc2s1,4.42
5,NC(=S)NC1(c2ccccc2)OC(=O)c2ccccc21 (stereo unspecified),4.15
6,O=C1c2cc([N+](=O)[O-])ccc2-n2c1nc1ncccc1c2=O,6.89
7,Cc1ccc(C(=O)/C=C2\C(=O)Nc3ccc(Br)cc32)cc1,5.54
8,O=C1/C(=C/c2ccccn2)CCc2ccccc21,4.77
9,O=C(N=C(S)Nc1cc([N+](=O)[O-])ccc1O)c1ccc(Cl)cc1Cl,5.00
10,Cn1cc(C(=O)C(C)(C)N)c2ccccc21,4.34
11,O=C1Nc2ccc([N+](=O)[O-])cc2C1=O [5-NITROISATIN],5.23
12,O=c1cc(-c2ccc(O)cc2)oc2cc(O)cc(O)c12 [APIGENIN],5.15
13,CCN(CC)CCCC(C)Nc1ccnc2cc(Cl)ccc12 (stereo unspecified) [CHLOROQUINE],3.82
14,O=c1c(-c2ccc(O)cc2)coc2cc(O)cc(O)c12 [GENISTEIN],4.03
15,CN(C)CCCn1cc(C2=C(c3c[nH]c4ccccc34)C(=O)NC2=O)c2ccccc21 [GF-109203],4.62
16,OC(c1cc(C(F)(F)F)nc2c(C(F)(F)F)cccc12)C1CCCCN1 (stereo unspecified) [MEFLOQUINE],4.92
17,O=c1c(O)c(-c2cc(O)c(O)c(O)c2)oc2cc(O)cc(O)c12 [MYRICETIN],3.80
18,Cn1cnc2c(NCc3ccccc3)nc(NCCO)nc21 [OLOMOUCINE],2.96
